# Screening data as filed in PubChem BioAssay.
# Wnt bcat act: Wnt/beta-catenin pathway activators, primary screen, cell-based, plate reader, single point | actives 1.2% (n = 300,000) | AID 743398, 2014 | Wnt/beta-catenin reporter cell assay, activator | activation, % at 9.35 µM; in the data active = activation above about 30%, passing the limit was not always enough; inconclusive = no clear call, values can overlap the other calls;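 also: 0% = neutral control wells and 100% = positive control wells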
# MITF act: activators of MITF-driven TRPM1 promoter reporter, primary screen, cell-based, SK-MEL-5, luciferase, single point. AID 588334, 2011. SK-MEL-5 TRPM1-promoter luciferase, 24 h; % of positive control, neutral wells = 0. actives 0.75% (n = 300,000). activation, % at 12.5 µM;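 active = mean activation of at least 80% with every replicate also reaching 80%; inconclusive = mean reaches 80% but some replicate falls short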;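 also: 0% = neutral control wells and 100% = parthenolide positive control wells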
# PGC1a acetyl inh: inhibitors of PGC1a acetylation signal, primary screen, cell-based, U2OS, AlphaScreen, inhibitor mode | AlphaScreen anti-acetyl-lysine; with virally co-expressed GCN5 acetyltransferase | inhibition, % at 15.6 µM | actives 0.17% (n = 350,000) | AID 651687, 2012;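 active = every replicate shows inhibition of at least 40%; inconclusive = mean inhibition at least 40% but some replicate below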;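 also: 0% = neutral control wells and 100% = positive control wells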
# Cneo AK release: Cryptococcus neoformans cell lysis inducers, primary screen, AK release luminescence, single concentration; actives 0.2% (n = 360,000); lysis activity, % at 15 µM; AID 651654, 2012; C. neoformans lysis, adenylate kinase release luminescence, 4 h; normalised: neutral wells 0, clomiphene wells 100;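 active = mean lysis activity across replicates of at least 80%, whatever share of replicates individually reach that level; inactive = mean lysis activity below 80%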
#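 Material: C. neoformans cells; Schedule: 4 h static compound exposure, 37 °C, read 1 h post-reagent; Measured by: adenylate kinase release luminescence; Read-out: signal increase indicating cell lysis; Controls: Clomiphene as positive lysis control.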
# An asterisk follows results filed as active; ? = inconclusive; / = no result given. Only some compounds are listed: those with a hit (about 1.5% of all), similar ones and a draw of the others.
SMILES,Wnt bcat act,MITF act,PGC1a acetyl inh,Cneo AK release
O=C(COC(=O)c1ccc(O)cc1O)Nc1ccc2ccccc2c1,3,14,-2,-5
CN(C)C(=O)c1ccc(-c2ccccc2[C@H]2[C@@H](C#N)N(C(=O)C3CC3)[C@@H]2CO)cc1,/,/,6,/
CNC[C@@H]1Oc2ccc(NC(=O)Nc3ccccc3)cc2CC(=O)N([C@H](C)CO)C[C@H]1C,/,/,4,-1
Cc1ccc(OCCOc2cccc(Br)c2)c([N+](=O)[O-])n1,/,103*,/,/
CCC(=O)N(C)C[C@H]1Oc2cc(/C=C/c3ccccc3)ccc2S(=O)(=O)N([C@@H](C)CO)C[C@@H]1C,/,/,-10,2
Oc1oc(-c2ccc(Br)cc2)nc1/C=N/c1ccccn1,37*,49,/,/
CSc1nnc2c(n1)c(C)nn2-c1cccc(C)c1,37*,/,5,0
CCCCCC(=O)Nc1nc2ccccc2[nH]1,53*,/,/,0
O=C(N[C@@H]1CC[C@H](CCNS(=O)(=O)Cc2ccccc2)O[C@H]1CO)c1cnccn1,/,/,-4,16
COc1cccc2sc3ccc(C#Cc4ccc(N)cc4)cc3c(=O)c12,37*,102*,/,1
O=C(NC(=S)Nc1ccc2c(c1)OCCO2)c1ccccc1F,18,85*,0,-14
CCc1ccc(-c2csc(NC(=O)C3=COCCO3)n2)cc1,?,82*,/,-1
CCCNC(=O)C[C@H]1CC[C@H]2[C@H](COc3ccc(NC(=O)NCC)cc3C(=O)N2C)O1,/,/,-6,-10
Cc1cc(NC(=O)COc2ccc3ccccc3c2Br)no1,40*,68,-7,-2
COc1cccc(-c2ccc([C@H]3[C@@H](CO)N4C(=O)CN(C(=O)C5CCOCC5)C[C@@H]34)cc2)c1,/,/,-25,/
Nc1ccc(NC(=O)c2cccs2)cc1,1,/,1,/
CC(C)(C)C(=O)Nc1nc2c(s1)CN(Cc1ccccc1)CC2,-2,72,1,/
COc1ccccc1/C=C(/C(=O)OCC(=O)Nc1ccccc1C)c1ccccc1,-3,6,/,1
COc1cc(C2Nc3cccc4cccc(c34)N2)ccc1OC(C)=O,/,-2,56*,-1
O=C(/C=C/c1cccs1)Nc1ccncc1,7,42,/,/
O=C(C[C@H]1CC[C@H]2[C@@H](COC[C@@H](O)CN2C(=O)Nc2ccc(Cl)cc2)O1)N1CCCCC1,/,/,13,87*
CN1CCCC1CCNc1ccc2c(=O)c3ccccc3oc2c1 (configuration not stated),19,89*,/,-2
CNC[C@@H]1OCCCC[C@@H](C)Oc2ccc(NS(C)(=O)=O)cc2C(=O)N([C@@H](C)CO)C[C@H]1C,/,/,-2,/
Cc1cc2ncc(-c3ccc(Cl)cc3)c(N)n2n1,13,?,-3,-7
Cc1ccc(S(=O)(=O)N(C)C[C@@H]2Oc3ccc(NS(=O)(=O)c4ccc(Cl)cc4)cc3CC(=O)N([C@@H](C)CO)C[C@@H]2C)cc1,/,/,-10,100*
SMILES,Wnt bcat act,MITF act,PGC1a acetyl inh,Cneo AK release
Cc1cc(C)cc(NC(=O)N2CCc3ccccc3C2)c1,12,75,/,-3
O=C(c1ccc(-c2ccccc2Cl)s1)N1CCOCC1,10,92*,-7,-3
Cc1cccc(C(=O)Nc2ccc(C(=O)/C=C/c3cccnc3)cc2)c1,/,-26,54*,0
CCOc1ccc2c(c1)C(=NNC(=O)c1ccncc1)c1cc(OCC)ccc1-2,49*,3,-2,4
CCOc1c2ccc(C(=O)NCCc3cccs3)cc2nn1CC,32*,63,7,-2
S=C(N=Nc1ccccc1)NNc1ccccc1,44*,32,-3,-11
ClCCn1cnc2c(SCc3ccccc3Cl)ncnc21,-12,75,19,1
N/C(=N\OC(=O)/C=C/c1ccccc1)c1ccccn1,28,49,/,-7
O=C(c1ccc(Br)cc1)c1coc2ccc(O)cc12,40*,?,10,/
O=C(C[C@@H]1CC[C@H](NC(=O)Nc2cccc(F)c2)[C@H](CO)O1)NCC1CCCCC1,/,/,3,-1
Fc1cccc(CN2C[C@@H]3N[C@H](C2)[C@@H]3c2ccc(-c3cccc(F)c3)cc2)c1,/,/,99*,/
COc1ccccc1C(=O)N1C[C@@H]2[C@H](c3ccccc31)[C@@H](CO)N2Cc1ccc(F)cc1,/,/,-8,-2
Cc1noc(C)c1NC(=O)N(C)C[C@@H]1Oc2ccc(NS(=O)(=O)c3cccs3)cc2CC(=O)N([C@H](C)CO)C[C@H]1C,/,/,0,0
O=C(Cc1ccc(Cl)cc1)Nc1ccc(NC(=O)c2ccccc2)cc1,-4,14,/,/
COCC(=O)Nc1ccc2c(c1)[C@@H]1C[C@@H](CC(=O)NCc3ccc(Cl)cc3)O[C@@H](CO)[C@@H]1O2,/,/,3,-1
COC(=O)[C@]1(CCS(=O)(=O)c2ccccc2)N=C(c2ccc(OCCCO)cc2)O[C@@H]1c1ccccc1CN=[N+]=[N-],/,/,-5,-15
C[C@@H]1CCCCO[C@H](CN(C)C(=O)NC2CCCCC2)[C@H](C)CN([C@@H](C)CO)C(=O)c2cc(NS(=O)(=O)c3ccc(F)cc3)ccc2O1,/,/,-13,51
N/C(=N\c1nc2ccccc2o1)NC(=O)c1ccccc1,/,54,3,-1
CCCNC(=O)C[C@H]1CC[C@H]2[C@H](COc3ccc(NC(=O)c4cc(F)cc(F)c4)cc3C(=O)N2C)O1,/,/,-12,-1
O=C(c1cc(=O)[nH]c2ccccc12)N1CCN(c2ccc([N+](=O)[O-])cc2)CC1,39*,-13,12,-1
COCC(=O)N1[C@H](CO)[C@@H](c2ccccc2)C12CN(C(=O)c1ccc(F)cc1)C2,/,/,-3,/
O=C(CNC(=O)c1cccs1)Nc1ccc2c(c1)OCCO2,31*,47,/,-6
COCCNC(=O)C[C@H]1CC[C@@H]2[C@H](COc3ccc(NC(=O)c4cnccn4)cc3C(=O)N2C)O1,/,/,1,-3
CN(C)c1ccc(/C=N/N2CCN(c3ccccn3)CC2)cc1,43*,/,3,1
Cc1nc2sc(-c3ccccc3)cc2c(=O)n1N,-2,-45,1,-8
N/C(=N\OC(=O)c1ccco1)c1ccccc1,36*,95*,8,-1
COC(=O)/C(C(C)=O)=C(\C=C\N(C)C)N(C)C,0,0,-4,-1
COc1ccc2c3c(n(C)c2c1)[C@H](CO)N(Cc1ccc2c(c1)OCO2)CC31CN(C(=O)C2CC2)C1,/,/,-6,/
CCCCn1c(N)c(N(Cc2ccccc2OC)C(=O)CC2OC(=O)c3ccccc32)c(=O)[nH]c1=O (configuration not stated),32*,5,6,-1
